For orientation: IC50 means the concentration needed to halve the response being measured. Lower therefore signals inhibition by little substance.

The results in this text go back to ChEMBL document CHEMBL6092204, “Synthesis of pyridyl pyrimidine hedgehog signaling pathway inhibitors and their antitumor activity in human pancreatic cancer” (Eur J Med Chem, 2024).

The source made the active and inactive calls. The calls are words filed in the database; no cut-off is given here.

Experiment [1] in a line: Inhibition of Hh signaling pathway in mouse NIH3T3 cells incubated for 48 hrs by Gli luciferase reporter assay. It counts as cell-based. As to conditions: NIH3T3, 48 h. An outline of the steps: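 Reporter cells were seeded in 96-well plates, incubated overnight, then treated for 48 h. Lysate luciferase activity was measured with a dual-luciferase system, and firefly signal was normalised to Renilla.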
(In general: Reporter assays use an easily measured gene product as a stand-in for the process of interest.)

The test system of experiment [2] is BxPC-3. Kind of experiment: Antitumor activity aginst human BxPC-3 cells xenografted in BALB/c nude mouse assessed as tumor growth inhibition at 15 mg/kg, ip qd for 21 days. The note with it: time 21.0 day. (Xenograft models place foreign cells or tissue in a host animal.)
In experiment [3] the test system is PANC-1. Kind of experiment: Induction of apoptosis in human PANC-1 cells assessed as viable cells at 10 uM incubated for 48 hrs by Annexin V-FITC/PI staining based flow cytometry (reference value: 93.2 %). It counts as functional. The note with it: read-out: Activity. (In general: In flow cytometry, cells or beads pass a laser one at a time.)
For experiment [4], the system named is BXPC-3. The experiment can be described thus: Induction of apoptosis in human BXPC-3 cells assessed as late apoptotic cells at 10 uM incubated for 48 hrs by Annexin V-FITC/PI staining based flow cytometry (reference value: 6.72 %). Type of experiment: functional.
Experiment [5] deals with PANC-1. The experiment can be described thus: Induction of apoptosis in human PANC-1 cells assessed as early apoptotic cells at 10 uM incubated for 48 hrs by Annexin V-FITC/PI staining based flow cytometry (reference value: 1.88 %). It counts as functional.
The test system of experiment [6] is BXPC-3. The experiment can be described thus: Induction of apoptosis in human BXPC-3 cells assessed as viable cells at 10 uM incubated for 48 hrs by Annexin V-FITC/PI staining based flow cytometry (reference value: 91.5 %). It counts as functional. The note with it: read-out: Activity.
In experiment [7] the test system is BXPC-3. The experiment can be described thus: Induction of apoptosis in human BXPC-3 cells assessed as early apoptotic cells at 10 uM incubated for 48 hrs by Annexin V-FITC/PI staining based flow cytometry (reference value: 1.11 %). It counts as functional.
The test system of experiment [8] is PANC-1. The experiment can be described thus: Induction of apoptosis in human PANC-1 cells assessed as late apoptotic cells at 10 uM incubated for 48 hrs by Annexin V-FITC/PI staining based flow cytometry (reference value: 2.74 %). It counts as functional.
Experiment [9] concerns BXPC-3. Kind of experiment: Induction of apoptosis in human BXPC-3 cells assessed as necrotic cells at 10 uM incubated for 48 hrs by Annexin V-FITC/PI staining based flow cytometry (reference value: 0.71 %). It counts as functional.
Experiment [10] relates to PANC-1. The experiment can be described thus: Induction of apoptosis in human PANC-1 cells assessed as necrotic cells at 10 uM incubated for 48 hrs by Annexin V-FITC/PI staining based flow cytometry (reference value: 2.24 %). Type of experiment: functional.

`O=C(Nc1ccc(Cl)cc1)c1ccc(Nc2nccc(-c3cccnc3)n2)cc1` yielded a 50% inhibitory concentration (IC50) in [1] of 24.8 nM.

`Cc1cccc(NC(=O)c2ccc(Nc3nccc(-c4cccnc4)n3)cc2)c1` gave an IC50 in experiment [1] of 13.8 nM.

Consider `COc1ccc(NC(=O)c2ccc(Nc3nccc(-c4cccnc4)n3)cc2)cc1OC`, for which the half-maximal inhibitory concentration (IC50) in experiment [1] was found to be 22.5 nM.

In experiment [1], `CN1CCN(c2ccc(NC(=O)c3ccc(Nc4nccc(-c5cccnc5)n4)cc3)cc2)CC1` yielded an IC50 of 4.5 nM.

For the compound `Cc1ccccc1NC(=O)c1ccc(Nc2nccc(-c3cccnc3)n2)cc1`, half-maximal inhibition in [1] (IC50) was put at 14.6 nM.

Take `O=C(Nc1ccc(N2CCOCC2)cc1)c1ccc(Nc2nccc(-c3cccnc3)n2)cc1`: half-maximal inhibition in experiment [1] (IC50) required 17.3 nM.

In turn, `COc1ccccc1NC(=O)c1ccc(Nc2nccc(-c3cccnc3)n2)cc1` registered a 50% inhibitory concentration (IC50) in [1] of 9.1 nM.

In experiment [1], `O=C(Nc1ccc(F)cc1)c1ccc(Nc2nccc(-c3cccnc3)n2)cc1` had a concentration for half-maximal inhibition (IC50) of 35.3 nM.

The compound `COc1cc(NC(=O)c2ccc(Nc3nccc(-c4cccnc4)n3)cc2)cc(OC)c1OC` had a concentration for half-maximal inhibition (IC50) in [1] of 18.6 nM.

In experiment [1], `O=C(Nc1cccnc1)c1ccc(Nc2nccc(-c3cccnc3)n2)cc1` showed a half-inhibitory concentration (IC50) of 28.1 nM.

Compound `CCOc1ccc(NC(=O)c2ccc(Nc3nccc(-c4cccnc4)n3)cc2)cc1` gave a 50% inhibitory concentration (IC50) in experiment [1] of 12.2 nM.

As to `CS(=O)(=O)c1ccc(C(=O)Nc2ccc(Cl)c(-c3ccccn3)c2)c(Cl)c1` [VISMODEGIB], the inhibition entry in the experiment on BxPC-3 [2] is “Active”. Further, in experiment [1], the 50% inhibitory concentration (IC50) was found to be 15.1 nM. In addition, the viability at 10 µM with PANC-1 [3] amounted to 91.8%; with BXPC-3 [6] it was 90.6%. Moreover, the Activity with BXPC-3 [4] is reported as 7.55%; in the experiment with PANC-1 [5], 2.2%; in the experiment with BXPC-3 [7], 1.05%; in the experiment with PANC-1 [8], 3.3%; in the experiment on BXPC-3 [9] it was 0.77%; in the experiment with PANC-1 [10] it was 2.68%.

`Cc1cc(F)cc(NC(=O)c2ccc(Nc3nccc(-c4cccnc4)n3)cc2)c1` came in with an IC50 in [1] of 10.3 nM.

In the case of `O=C(Nc1cccc(C(F)(F)F)c1)c1ccc(Nc2nccc(-c3cccnc3)n2)cc1`, in [1], half-maximal inhibition (IC50) was put at 25.6 nM. Against the preceding compound, the IC50 is about 2.5-fold higher.

In the case of `COc1cc(NC(=O)c2ccc(Nc3nccc(-c4cccnc4)n3)cc2)cc(OC)c1`, the IC50 in [1] was determined as 29.7 nM. This IC50 and that of the compound before are within 1.5-fold of each other.

With `CNCc1ccc(C)c(NC(=O)c2ccc(Nc3nc(-c4ccccc4)c4ccccc4n3)cc2)c1` [BMS-833923], in experiment [1], the half-maximal inhibitory concentration (IC50) was determined as 5.5 nM. Compared with the last compound, the IC50 is about 5.4-fold lower.

`O=C(Nc1ccc(N2CCOCC2)c(F)c1)c1ccc(Nc2nccc(-c3cccnc3)n2)cc1` registered a 50% inhibitory concentration (IC50) in experiment [1] of 33.5 nM.

The compound `Cc1ccc(NC(=O)c2ccc(Nc3nccc(-c4cccnc4)n3)cc2)cc1F` had an IC50 in experiment [1] of 46.4 nM.

For the compound `COc1ccc(NC(=O)c2ccc(Nc3nccc(-c4cccnc4)n3)cc2)cc1`, in [1], the IC50 came out at 14.2 nM.

In experiment [1], `O=C(Nc1cccc(F)c1)c1ccc(Nc2nccc(-c3cccnc3)n2)cc1` returned an IC50 of 15.9 nM.
